A short description of data set [1]: Selectivity index, ratio of TC50 for human HepG2(2.2.15) cells to IC50 for HBV infected in human HepG2(2.2.15) cells assessed as inhibition of surface antigen secretion. A digest of the protocol: (§1)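 Selectivity index computed as TC50 (MTS, HepG2 2.2.15, 3 days) divided by IC50 for HBsAg, HBeAg or virion DNA inhibition in the same cell line.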
The nature of data set [2]: Cytotoxicity against human HepG2(2.2.15) cells. The data set is classed as cell-based. The conditions noted are these: read-out: TC50 (the source's name). A digest of the protocol:
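Cytotoxicity by MTS: HepG2 2.2.15 cells seeded at 4×10^4 cells/ml for 24 h, exposed to serial dilutions 2.5–160 µg/ml for 3 days; four replicates, viability expressed relative to untreated control; TC50 as 50% cytotoxic concentration.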

The subject of data set [3] is Hepatitis B virus. The data set can be described thus: Antiviral activity against HBV infected in human HepG2(2.2.15) cells assessed as inhibition of surface antigen secretion by EIA. Format: functional, organism-based. The method in brief:
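HepG2 2.2.15 cells (HepG2 stably carrying a head-to-tail HBV DNA dimer; MEM, 10% FBS, 37 °C, 5% CO2) treated with compound for 3 days; conditioned medium assayed for secreted HBsAg and HBeAg by enzyme immunoassay; mean and SD, n = 3; IC50 taken as 50% inhibitory concentration.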

Data set [4] concerns Hepatitis B virus. The data set can be described thus: Antiviral activity against HBV infected in human HepG2(2.2.15) cells assessed as inhibition of viral DNA replication. Format: functional, organism-based. The method in brief:
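Secreted virion DNA from HepG2 2.2.15 cells after 3 days of compound treatment; HBV DNA isolated from conditioned medium and quantified by SYBR Green real-time PCR (45 cycles, 95 °C 15 s / 58 °C 1 min); mean and SD, n = 3; IC50 as 50% inhibitory concentration.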

Data set [5] is described as follows: Selectivity index, ratio of TC50 for human HepG2(2.2.15) cells to IC50 for HBV infected in human HepG2(2.2.15) cells assessed as inhibition of viral DNA replication. A digest of the protocol:
as §1

Values after ≈ are worked out from the molar mass of the structure shown.

For the molecule `COc1ccc(C(=O)N[C@]2(C)CCC[C@@]3(C)[C@@H]4CC[C@@]5(C)C[C@]4(CC[C@@H]32)CC5=O)cc1`, the “Selectivity Index” value in data set [1] stood at 1.2. For the same molecule, the CC50 in data set [2] was found to be 22.4 µg/mL (≈ 53 µM). The IC50 in the data set with Hepatitis B virus [3] was determined as 18.8 µg/mL (≈ 44.3 µM).
Consider `C[C@@]12CC[C@@H]3[C@@](CC[C@H]4[C@@]3(C)CCC[C@@]4(C)NC(=O)c3ccc(Cl)cc3)(CC1=O)C2`, for which the “Selectivity Index” value in data set [1] is 1.04. For the same molecule, in data set [2], the CC50 worked out at 21.6 µg/mL (≈ 50.6 µM). Also, in the data set with Hepatitis B virus [3], the IC50 is 20.8 µg/mL (≈ 48.7 µM).
Regarding `C[C@@]12CC[C@@H]3[C@@](CC[C@H]4[C@@]3(C)CCC[C@@]4(C)NC(=O)c3ccc(I)cc3)(CC1=O)C2`, in data set [2], the CC50 is 10.5 µg/mL (≈ 20.3 µM).
Turning to `C[C@@]12CC[C@@H]3[C@@](CC[C@H]4[C@@]3(C)CCC[C@@]4(C)NC(=O)c3ccc(Br)cc3)(CC1=O)C2`, the “Selectivity Index” value in data set [1] turned out to be 1.41. In addition, the CC50 in data set [2] came out at 14.9 µg/mL (≈ 31.5 µM). Moreover, in the data set with Hepatitis B virus [3], the IC50 came out at 10.5 µg/mL (≈ 22.3 µM).
For the molecule `Cc1ccc(C(=O)N[C@]2(C)CCC[C@@]3(C)[C@@H]4CC[C@@]5(C)C[C@]4(CC[C@@H]32)CC5=O)cc1`, the CC50 in data set [2] amounted to 18.9 µg/mL (≈ 46.5 µM).
As for `Nc1ccn([C@@H]2CS[C@H](CO)O2)c(=O)n1` [LAMIVUDINE], the “Selectivity Index” value in data set [1] came to 4.17; in data set [5], 5. In data set [2], the CC50 turned out to be 205 µg/mL (≈ 894 µM). In addition, the figures for the IC50 in the data set with Hepatitis B virus [4] and with Hepatitis B virus [3] were 41 µg/mL (≈ 179 µM) and 49.1 µg/mL (≈ 214 µM), respectively.
As for `O=c1[nH]cc(F)c(=O)[nH]1` [FLUOROURACIL], the CC50 in data set [2] amounted to 6.12 µg/mL (≈ 47 µM).

In general, IC50 refers to the point on the concentration scale where inhibition reaches its midpoint.

Source of the values: ChEMBL document CHEMBL3407350, “Synthesis and anti-hepatitis B virus activity of C4 amide-substituted isosteviol derivatives” (Bioorg Med Chem, 2015).
